This note sets out measurements from ChEMBL document CHEMBL1125645, “Specific bradycardic agents. 2. Heteroaromatic modifications in the side chain of specific bradycardic benzazepinones: chemistry, pharmacology, and structure-activity relationships” (1991).

The species named for experiment [1] is Rattus norvegicus. In words: Delta HR ratio measured as the ratio of delta HR(20 min)/delta HR (5 min). It counts as functional. The essentials:
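Duration-of-action index: the % heart-rate reduction at 20 min divided by that at 5 min after 5 mg/kg iv. Rats were male Chbb:THOM, pentobarbital-anesthetized and ventilated, with heart rate taken from an ECG-triggered tachograph.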

The test system of experiment [2] is Rattus norvegicus. In words: Bradycardic activity was evaluated in an anesthetized rat model as percent heart rate(beats/min) reduction 20 min after iv injection of 5 mg/kg. It counts as functional. The essentials:
(§1)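 Male Chbb:THOM rats, 200-250 g, anesthetized with pentobarbital sodium 50 mg/kg ip, with the trachea cannulated and artificial respiration given. Heart rate was recorded continuously by an ECG-triggered beat-to-beat tachograph before and at 5 and 20 min after a single iv injection of 5 mg/kg. Values are % change from pre-dose, reported ± SEM.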

The species entered for experiment [3] is Rattus norvegicus. In words: Ratio of heart rate reduction to mean arterial blood pressure reduction. It counts as functional. The essentials: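 Selectivity parameter S: the % heart-rate reduction divided by the % mean arterial pressure reduction, both read 5 min after 5 mg/kg iv in anesthetized, ventilated male Chbb:THOM rats. Heart rate came from an ECG-triggered tachograph and pressure from a carotid cannula.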

In experiment [4] the test system is Rattus norvegicus. The experiment can be described thus: Bradycardic activity was evaluated in an anesthetized rat model as percent heart rate(beats/min) reduction 5 min after iv injection of 5 mg/kg. It counts as functional. The essentials: as §1
The test system of experiment [5] is Rattus norvegicus. In words: Hypotensive activity was evaluated in an anesthetized rat model as percent mean aortic blood pressure(mm hg) reduction 5 min after iv injection of 5 mg/kg. It counts as functional, Artery. The essentials:
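In pentobarbital-anesthetized (50 mg/kg ip), artificially ventilated male Chbb:THOM rats (200-250 g), mean aortic pressure was measured through a carotid artery cannula connected to an electromechanical transducer. Readings were taken before and 5 min after 5 mg/kg iv. Values are % change from baseline, ± SEM.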

`COc1cc2c(cc1OC)CC(=O)N(CCCN(C)CCc1csc3ccccc13)CC2`: the Ratio in the experiment filed under Rattus norvegicus [1] is 0.78. The “Delta HR” value with Rattus norvegicus [2] is -51%; in the experiment on Rattus norvegicus [4] it was -66%. Moreover, in the experiment filed under Rattus norvegicus [3], the Selectivity is recorded as 1.2. Besides, the “Delta MAP” value in the experiment with Rattus norvegicus [5] was -55%.
As for `COc1cc2c(cc1OC)CC(=O)N(CCCN(C)CCCCCCc1cccs1)CC2`, the Ratio in the experiment filed under Rattus norvegicus [1] stood at 0.4. Also, the “Delta HR” value in the experiment with Rattus norvegicus [2] is -21%; in the experiment on Rattus norvegicus [4], -53%. Also, the Selectivity in the experiment listed under Rattus norvegicus [3] was 2. Further, in the experiment with Rattus norvegicus [5], the “Delta MAP” value is -26%.
For `COc1ccc2[nH]cc(CCN(C)CCCN3CCc4cc(OC)c(OC)cc4CC3=O)c2c1` the same measures were 0.92, -29%, -32%, 1.8 and -18%.
For `COc1cc2c(cc1OC)CC(=O)N(CCCN(C)CCc1coc3cccc(OC)c13)CC2` the same measures were 0.45, -14%, -31%, 3.9 and -8%.
The like results for `COc1cc2c(cc1OC)CC(=O)N(CCCN(C)CCCCc1cccs1)CC2` were, in that order, 0.39, -24%, -61%, 2.3 and -2%.
On to `COc1cc2c(cc1OC)CC(=O)N(CCCN(C)CCCCCc1cccs1)CC2`, for which, in the experiment filed under Rattus norvegicus [1], the Ratio was found to be 0.53. Also, the “Delta HR” value with Rattus norvegicus [2] was -36%; in the experiment with Rattus norvegicus [4], -68%. Further, in the experiment listed under Rattus norvegicus [3], the Selectivity stood at 4.4. Further, in the experiment on Rattus norvegicus [5], the “Delta MAP” value is -15%.
For `COc1cc2c(cc1OC)CC(=O)N(CCCN(C)CCc1cc3ccccc3o1)CC2`, in the experiment filed under Rattus norvegicus [1], the Ratio is recorded as 0.67. For the same molecule, the figures for the “Delta HR” value with Rattus norvegicus [2] and in the experiment on Rattus norvegicus [4] were -45% and -67%, respectively. Besides, in the experiment listed under Rattus norvegicus [3], the Selectivity was determined as 1.7. For the same molecule, the “Delta MAP” value with Rattus norvegicus [5] is on record as -39%.
Regarding `COc1cc2c(cc1OC)CC(=O)N(CCCN(C)CCc1cc(C)sc1C)CC2`, the Ratio in the experiment listed under Rattus norvegicus [1] stood at 0.65. Besides, the figures for the “Delta HR” value in the experiment on Rattus norvegicus [2] and in the experiment on Rattus norvegicus [4] were -40% and -61%, respectively. Moreover, the Selectivity in the experiment listed under Rattus norvegicus [3] is 1.7. In addition, the “Delta MAP” value in the experiment on Rattus norvegicus [5] is recorded as -36%.
For `COc1cc2c(cc1OC)CC(=O)N(CCCN(C)CCCc1csc3ccccc13)CC2` the same measures were 0.69, -45%, -65%, 1.4 and -46%.
The like results for `COc1cc2c(cc1OC)CC(=O)N(CCCN(C)CCc1cccnc1)CC2` were, in that order, 1.5, -18%, -12%, 1.1 and -11%.
For the molecule `COc1cc2c(cc1OC)CC(=O)N(CCCN(C)CCc1cccs1)CC2`, the Ratio in the experiment listed under Rattus norvegicus [1] is on record as 0.56. Besides, the “Delta HR” value in the experiment on Rattus norvegicus [2] is -16%; with Rattus norvegicus [4] it was -28%. Besides, in the experiment filed under Rattus norvegicus [3], the Selectivity came out at 0.82. Also, the “Delta MAP” value in the experiment on Rattus norvegicus [5] is given as -34%.
For `COc1cc2c(cc1OC)CC(=O)N(CCCN(C)CCc1c[nH]c3ccccc13)CC2` the same measures were 0.73, -36%, -50%, 2.2 and -23%.
For `COc1cc2c(cc1OC)CC(=O)N(CCCN(C)CCCc1cccs1)CC2` the same measures were 0.48, -19%, -40%, 2 and -20%.
Consider `COc1cc2c(cc1OC)CC(=O)N(CCCN(C)CCc1ccco1)CC2`, for which the Ratio in the experiment filed under Rattus norvegicus [1] is reported as 0.92. Also, the “Delta HR” value is given as -11% in the experiment with Rattus norvegicus [2] and -12% with Rattus norvegicus [4]. Further, in the experiment filed under Rattus norvegicus [3], the Selectivity is 0.23. Moreover, the “Delta MAP” value in the experiment with Rattus norvegicus [5] was -52%.
As to `COc1cc2c(cc1OC)CC(=O)N(CCCN(C)Cc1csc3ccccc13)CC2`, the Ratio in the experiment filed under Rattus norvegicus [1] is on record as 0.4. Further, the results for the “Delta HR” value in the experiment with Rattus norvegicus [2] and in the experiment on Rattus norvegicus [4] were -7% and -18%, respectively. In the experiment listed under Rattus norvegicus [3], the Selectivity was 0.66. Further, in the experiment on Rattus norvegicus [5], the “Delta MAP” value was -27%.
The like results for `COc1cc2c(cc1OC)CC(=O)N(CCCN(C)CCc1csc3ccc(C)cc13)CC2` were, in that order, 0.75, -38%, -51%, 1.4 and -36%.
Take `COc1cc2c(cc1OC)CC(=O)N(CCCN(C)CCc1csc3cc(O)ccc13)CC2`: in the experiment listed under Rattus norvegicus [1], the Ratio is reported as 0.74. Further, the “Delta HR” value is -37% in the experiment on Rattus norvegicus [2] and -50% with Rattus norvegicus [4]. For the same molecule, the Selectivity in the experiment listed under Rattus norvegicus [3] came out at 1.7. Besides, the “Delta MAP” value with Rattus norvegicus [5] is -29%.
With `COc1cc2c(cc1OC)CC(=O)N(CCCN(C)CCc1cn(C)c3ccccc13)CC2`, in the experiment listed under Rattus norvegicus [1], the Ratio stood at 0.74. Further, the “Delta HR” value with Rattus norvegicus [2] is on record as -37%; with Rattus norvegicus [4], -50%. Moreover, the Selectivity in the experiment filed under Rattus norvegicus [3] was determined as 2.3. Moreover, the “Delta MAP” value with Rattus norvegicus [5] was -22%.
For `COc1cc2c(cc1OC)CC(=O)N(CCCN(C)CCc1csc3cc(OC)c(OC)cc13)CC2` the same measures were 0.71, -17%, -24%, 1.4 and -17%.
In the case of `COc1ccc(CCN(C)CCCN2CCc3cc(OC)c(OC)cc3CC2=O)cc1OC` [ZATEBRADINE], in the experiment listed under Rattus norvegicus [1], the Ratio worked out at 0.83. Besides, the “Delta HR” value in the experiment on Rattus norvegicus [2] is -46%; in the experiment on Rattus norvegicus [4] it was -56%. Also, the Selectivity in the experiment listed under Rattus norvegicus [3] turned out to be 2.6. Moreover, the “Delta MAP” value in the experiment on Rattus norvegicus [5] is on record as -21%.
The like results for `COc1cc2c(cc1OC)CC(=O)N(CCCN(C)CCc1csc3cc(OS(C)(=O)=O)ccc13)CC2` were, in that order, 0.8, -40%, -50%, 2.4 and -21%.
For `COc1cc2c(cc1OC)CC(=O)N(CCCN(C)CCc1c[nH]c3ccc(O)cc13)CC2` the same measures were 0.49, -24%, -49%, 1.8 and -27%.
For `COc1cc2c(cc1OC)CC(=O)N(CCCN(C)CCc1csc3cccc(OC)c13)CC2` the same measures were 0.72, -24%, -34%, 1.6 and -21%.
For the molecule `COc1cc2c(cc1OC)CC(=O)N(CCCN(C)CCCc1ccco1)CC2`, the Ratio in the experiment listed under Rattus norvegicus [1] turned out to be 0.95. Further, the “Delta HR” value is given as -18% in the experiment with Rattus norvegicus [2] and -19% in the experiment with Rattus norvegicus [4]. In the experiment filed under Rattus norvegicus [3], the Selectivity is listed as 0.31. Further, in the experiment on Rattus norvegicus [5], the “Delta MAP” value was -61%.
The like results for `COc1ccc2c(CCN(C)CCCN3CCc4cc(OC)c(OC)cc4CC3=O)coc2c1` were, in that order, 0.58, -34%, -59%, 1.7 and -35%.
